Screening data (PubChem BioAssay)
Only some compounds are listed: those with a hit (about 2.4% of all), similar ones and a draw of the others.
NTR1 agonist = activates human neurotensin receptor 1; P30989; NTR1-U2OS beta-arrestin-GFP spot imaging, agonist mode; activation, % at 20 µM; hit rate 0.17% among 330,000; AID 493036;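 active means activation at or above 40% of the spot to cytoplasm intensity ratio, with at least 20 cells analyzed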;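 further: 0% = DMSO without peptide and 100% = 100 nM NTR1 peptide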
Target sequence (P30989 whole entry, looked up): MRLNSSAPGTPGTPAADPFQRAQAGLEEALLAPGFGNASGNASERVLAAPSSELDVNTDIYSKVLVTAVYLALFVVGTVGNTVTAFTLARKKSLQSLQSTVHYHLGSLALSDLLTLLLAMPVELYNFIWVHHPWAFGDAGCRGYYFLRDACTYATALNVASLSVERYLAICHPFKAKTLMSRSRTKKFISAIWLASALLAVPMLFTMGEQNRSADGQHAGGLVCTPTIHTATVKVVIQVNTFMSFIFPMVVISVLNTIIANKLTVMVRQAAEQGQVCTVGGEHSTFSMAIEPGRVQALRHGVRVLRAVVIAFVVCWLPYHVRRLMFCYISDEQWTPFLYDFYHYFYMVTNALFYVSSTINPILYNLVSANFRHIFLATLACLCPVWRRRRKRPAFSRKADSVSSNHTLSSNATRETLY
TAG inh = triacylglycerol accumulation inhibition | H9c2 cells, Nile Red lipid (TAG) fluorescence; cells loaded with 200 µM oleic acid | inhibition, % at 12.5 µM | hit rate 0.66% among 230,000;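 active means pattern-corrected inhibition of lipid staining of at least 50% with the nuclear-stain viability signal not falling by more than 50%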;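 further: 0% = DMSO wells and 100% = triacsin C control wells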
aDG glyco up = increases alpha dystroglycan glycosylation | activation, % at 10 µM | Pro5-aDG cells, alpha-DG glycosylation AlphaScreen (IIH6); 0% Pro5, 100% B10-LARGE cell signal | hit rate 0.22% among 360,000;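 active means activation of at least 8% versus controls, or a plate z-score of at least 8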;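 further: Pro5 are CHO cells carrying HIG-tagged alpha-DG that lacks glycosylation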
TbMetRS inhib = Trypanosoma brucei MetRS inhibition | purified T. brucei MetRS, ATP depletion, Kinase-Glo luminescence | inhibition, % at 11.9 µM | hit rate 0.4% among 360,000 | AID 624268;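 active means inhibition above a per-plate cutoff of the control wells' mean inhibition plus 3 SD, cut at about 5.5% in these data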;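 further: 0% = DMSO wells median and 100% = median of wells with control inhibitor compound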
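assay system = parasite MetRS enzyme | timing = 15 min preincubation, 2 h reaction, all 25 °C | evaluation = percent inhibition relative to median high and low control wells | medium = HEPES buffer containing pyrophosphatase, BSA, spermine, DTT | compound = single dose, 11.9 µM final nominal, 0.9% final DMSO | detection = Kinase-Glo luminescence, ATP depletion format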
MC4R barr agon = activates human MC4R beta-arrestin recruitment; U2OS MC4R beta-arrestin complementation, luminescence; percent of melanotan II response, DMSO zero; activation, % at 8.9 µM; hit rate 0.98% among 360,000; AID 540308;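 active means activation above a per-plate cutoff, the mean activation of sample wells on that plate plus 3 SD, cut at about 8% in these data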
Target sequence (P32245 whole entry, looked up): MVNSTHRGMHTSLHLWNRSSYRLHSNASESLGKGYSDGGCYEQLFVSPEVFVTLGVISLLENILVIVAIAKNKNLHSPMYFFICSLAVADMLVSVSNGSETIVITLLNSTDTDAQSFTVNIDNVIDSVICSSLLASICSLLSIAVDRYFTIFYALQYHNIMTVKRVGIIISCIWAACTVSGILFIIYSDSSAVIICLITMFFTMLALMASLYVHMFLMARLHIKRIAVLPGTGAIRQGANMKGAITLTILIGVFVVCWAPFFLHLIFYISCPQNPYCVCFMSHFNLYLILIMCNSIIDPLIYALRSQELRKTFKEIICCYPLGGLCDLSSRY
MC4R antag cAMP = blocks human MC4R cAMP signaling. P32245. MC4R-expressing cells, MTII-stimulated cAMP, LANCE TR-FRET. inhibition, % at 6.5 µM. hit rate 0.48% among 360,000. AID 540295;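 active means inhibition above its plate's cutoff, the mean of tested wells on that plate plus 3 SD, cut at about 29% in these data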;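 further: 0% = Melanotan II alone and 100% = Melanotan II plus saturating MCL0020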
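Material: human MC4R-expressing U2OS cells. Probe or stimulus: Melanotan II challenge. Dosing: 6.5 µM single dose. Times: 30-min compound, 1-h challenge, 1-h detection, room temperature. Technique: TR-FRET with Eu-cAMP and labeled anti-cAMP, 671 nm. Replication: singlicate.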
NTR1 ag conf = confirmation of agonists of human NTR1; shares compounds with NTR1 agonist; NTR1-U2OS beta-arrestin-GFP translocation imaging; activation, % at 20 µM; hit rate 38% among 480;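 active means mean activation at 20 µM of at least 40%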;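 further: 0% = DMSO without peptide and 100% = 100 nM NTR1 peptide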
* marks the source's active call; other numbers are inactive results; nt = not tested or not shown.

SMILES | NTR1 agonist | TAG inh | aDG glyco up | TbMetRS inhib | MC4R barr agon | MC4R antag cAMP | NTR1 ag conf
CCOc1ccc(-c2[nH]ncc2-c2ccc(Cl)cc2)c(O)c1 | 55.4* | nt | 0.1 | -1.5 | 6.4 | 1.2 | 5.8
CCCOc1ccc(Cl)cc1/C=C1/C(=O)ON=C1C | 0.8 | nt | -0.1 | 0.0 | -0.9 | 7.6 | nt
O=C(COc1ccccc1)NCC(=O)N/N=C/c1ccc(O)cc1O | 42.2* | 4.6 | 0.1 | 0.9 | -0.5 | 7.0 | 39.8
CCOc1cc(/C=C2/C(=O)ON=C2C)ccc1OCc1ccc(F)cc1 | 57.1* | nt | 0.6 | -0.9 | 0.2 | 20.6 | 64.0*
CCCCCC(=O)Nc1cccc(C2=NOC3(C2)C[C@H](C(N)=O)N(C(=O)COc2ccc(Cl)cc2)C3)c1 (some centres undefined) | 41.6* | 6.5 | 0.0 | -0.2 | -0.7 | 8.2 | 5.5
CC(=O)c1cccc(Nc2nc(-c3sc(C)nc3C)cs2)c1 | 53.6* | 10.4 | 0.2 | -0.9 | 0.8 | 9.9 | 24.4
C=CCn1cnc2c(c1=O)c1nc3ccccc3nc1n2/N=C/c1cccc(OC)c1OC | 9.4 | nt | -0.6 | 0.0 | -3.3 | 12.9 | nt
Cn1c(N)c(C(=O)COC(=O)c2cc(C3CC3)nc3ccccc23)c(=O)n(Cc2ccccc2)c1=O | 40.1* | 21.6 | -0.2 | -0.3 | -1.3 | -2.1 | 0.5
COC(=O)COc1ccc(/C=N/NC(=O)CN(c2ccccc2OC)S(=O)(=O)c2ccccc2)cc1 | 74.6* | nt | 0.0 | 0.0 | -2.2 | 7.7 | 75.6*
CCCOc1ccc(C(=O)c2ccccc2C(=O)O)cc1OCCC | 0.9 | -9.6 | 0.0 | -1.0 | 1.7 | 6.8 | nt
CCc1nc2c(OCC3COc4ccccc4O3)cccn2c1N(C)C(=O)c1ccc(OC)cc1 (centres undefined) | nt | 5.0 | -0.1 | -0.3 | 0.3 | 11.9 | nt
COc1cccc(C(C[N+](=O)[O-])c2c(C)[nH]n(-c3ccccc3)c2=O)c1 (centres undefined) | 50.6* | nt | 0.3 | 0.1 | -2.8 | 9.7 | 4.3
CSc1nnc(NC(=O)C23CC4CC(CC(C4)C2)C3)s1 | 51.5* | nt | 0.1 | 0.1 | -1.6 | 11.9 | 53.2*
COc1cc([N+](=O)[O-])ccc1NC(=O)Nc1nc2c(s1)CCCC2 | 42.6* | nt | 0.0 | -0.4 | 0.0 | 5.9 | 17.7
O=C(CCN1C(=O)/C(=C/c2ccc(F)cc2)SC1=S)Nc1cccnc1 | 3.5 | nt | -0.1 | -0.6 | 0.5 | 4.6 | nt
CC(C)(C)c1ccc(OCCOc2ccc(C(C)(C)C)cc2NC=O)c(NC=O)c1 | 42.9* | nt | 3.1 | 0.3 | 2.0 | 22.6 | 22.6
CSCCC(C(=O)NC1CCCC1)n1c(C2CC2)nc2ccccc21 (centres undefined) | nt | nt | -0.1 | -0.6 | nt | nt | nt
CC1=NOC(=O)/C1=C\c1ccc(-c2ccc(Cl)cc2Cl)o1 | 80.0* | 4.1 | 0.5 | 1.5 | -1.1 | -0.1 | 38.8
CC1=C(C(=O)N(C)C)CC(CC(=O)NCc2cccs2)C(=O)N1Cc1ccc(F)cc1 (centres undefined) | nt | nt | -0.3 | -0.8 | nt | nt | nt
COc1ccc(-c2cc3nc(C)cc(N4CCN(C(=O)c5ccco5)CC4)n3n2)cc1 | nt | 32.1 | 0.0 | -0.4 | -0.7 | 9.5 | nt
COc1cccc(CN2CCC2(C)C(=O)Nc2ccc(Cl)c(Cl)c2)c1F (centres undefined) | nt | -0.6 | -0.1 | -0.2 | 2.3 | 6.8 | nt
CCOc1ccc(Br)cc1S(=O)(=O)Nc1ccccc1N1CCOCC1 | 49.4* | -4.5 | 0.0 | 0.0 | 1.3 | 2.2 | 54.5*
Cc1cc(NC(=O)CCN2C(=O)/C(=C\c3ccccc3)SC2=S)no1 | 2.9 | -2.0 | -0.1 | -1.0 | 1.7 | 1.0 | nt
NC(=O)c1c(NC(=O)c2c(F)cccc2F)sc2c1CCN(Cc1ccccc1)C2 | 5.4 | -7.8 | 0.1 | 0.2 | 3.3 | 20.7 | nt
C=C(C)COc1ccc(-c2[nH]ncc2-c2ccc(Br)cc2)c(O)c1 | 40.9* | nt | -0.3 | -0.5 | 4.3 | -24.2 | 9.0
SMILES | NTR1 agonist | TAG inh | aDG glyco up | TbMetRS inhib | MC4R barr agon | MC4R antag cAMP | NTR1 ag conf
CSc1nc(N)nc(SCC(=O)C23CC4CC(CC(C4)C2)C3)c1C#N | 44.8* | nt | 0.2 | -0.1 | 1.4 | -12.5 | 13.2
COc1ccc(Br)cc1CN(C)CC(=O)NCCc1ccccc1 | 6.1 | -11.2 | 1.4 | -0.7 | 1.5 | 11.5 | nt
CC(C)(C)N1C(=O)[C@H]2[C@@H](c3ccc(Br)cc3)N3C(=O)N(c4cccc(F)c4)C(=O)[C@@]3(Cc3ccccc3)[C@H]2C1=O | 1.1 | nt | 1.0 | 0.4 | 5.9 | 12.7 | nt
CC(C)S(=O)(=O)c1csc(NC(=O)Nc2cccc([N+](=O)[O-])c2)c1Cl | 50.4* | -13.2 | 0.1 | -0.4 | -1.5 | 1.6 | 10.6
COc1cc2c(cc1OCc1ccccc1)/C(=C/C(=O)OCc1ccccc1)OC2 | nt | nt | -0.2 | -1.0 | nt | nt | nt
Cc1ccc(Cl)cc1-c1cc(C(=O)N2CCc3ccccc3C2)[nH]n1 | nt | -2.5 | 0.0 | -0.2 | 6.4 | 9.3 | nt
Cc1cc(N/N=C/c2ccccc2O)nc(-c2ccccc2O)n1 | 62.9* | nt | -0.3 | 0.4 | -1.1 | -0.1 | 1.9
OC(COc1ccccc1F)CN1CCC(Cc2ccccc2)CC1 (centres undefined) | 1.7 | nt | 0.0 | -1.5 | 1.6 | -6.5 | nt
Cc1cccc(C)c1NC(=O)C1(C)CSCC(=O)N1CCCn1ccnc1 (centres undefined) | nt | nt | -0.1 | -0.2 | nt | nt | nt
CC(=O)NCCNc1nc2cc(-c3ccccc3CO)sc2c(=O)n1C | nt | -6.6 | -0.5 | 0.1 | 0.8 | 10.0 | nt
N#Cc1ccc(Nc2nc(-c3ccc(O)cc3O)cs2)cc1C(F)(F)F | 40.8* | -4.8 | -0.2 | 3.2 | 19.8* | 12.7 | 69.9*
COC(=O)c1cccc(CN2C(=O)C(C)Oc3ccc(C)cc32)c1 (centres undefined) | nt | 9.5 | 0.3 | -0.4 | 1.9 | -2.0 | nt
CCCCCCCCN1C(=O)[C@H](CC(=O)N2CCSCC2)C[C@@]2(C(=O)OC)CC(C)(C)CC=C12 | nt | nt | 0.0 | -0.2 | nt | nt | nt
CCc1ccc2c(c1)/C(=C/C(=O)c1cccs1)C(=O)N2 | 41.6* | -4.4 | -0.6 | 0.2 | -2.5 | -0.4 | 56.9*
CCN1/C(=C/c2ccc3cc(C)ccc3[n+]2CC)Sc2cc(C)ccc21 | nt | -117.1 | 2.5 | -1.1 | 6.4 | -21.4 | nt
COC(=O)CSc1nnc(-c2ccccc2OC)o1 | 0.4 | nt | 0.2 | 0.0 | -1.0 | 5.3 | nt
Cc1cccc(NC(=O)CCS(=O)(=O)c2ccc3nc(C)sc3c2)c1 | nt | nt | -0.1 | 0.0 | -0.9 | 15.3 | nt
Cc1ccc(S(=O)(=O)N2CCC(=O)N(CCOC(=O)NCc3ccccc3)CC2)cc1 | -1.5 | nt | nt | nt | nt | nt | nt
